{
  "source": "ChEMBL document CHEMBL2057067",
  "about": "“Synthesis of phenserine analogues and evaluation of their cholinesterase inhibitory activities” (Bioorg Med Chem, 2012)",
  "key": {"Acetylcholinesterase": {"target": "T1, Acetylcholinesterase (Rattus norvegicus, UniProt P37136)", "T1 sequence (P37136 whole entry)": "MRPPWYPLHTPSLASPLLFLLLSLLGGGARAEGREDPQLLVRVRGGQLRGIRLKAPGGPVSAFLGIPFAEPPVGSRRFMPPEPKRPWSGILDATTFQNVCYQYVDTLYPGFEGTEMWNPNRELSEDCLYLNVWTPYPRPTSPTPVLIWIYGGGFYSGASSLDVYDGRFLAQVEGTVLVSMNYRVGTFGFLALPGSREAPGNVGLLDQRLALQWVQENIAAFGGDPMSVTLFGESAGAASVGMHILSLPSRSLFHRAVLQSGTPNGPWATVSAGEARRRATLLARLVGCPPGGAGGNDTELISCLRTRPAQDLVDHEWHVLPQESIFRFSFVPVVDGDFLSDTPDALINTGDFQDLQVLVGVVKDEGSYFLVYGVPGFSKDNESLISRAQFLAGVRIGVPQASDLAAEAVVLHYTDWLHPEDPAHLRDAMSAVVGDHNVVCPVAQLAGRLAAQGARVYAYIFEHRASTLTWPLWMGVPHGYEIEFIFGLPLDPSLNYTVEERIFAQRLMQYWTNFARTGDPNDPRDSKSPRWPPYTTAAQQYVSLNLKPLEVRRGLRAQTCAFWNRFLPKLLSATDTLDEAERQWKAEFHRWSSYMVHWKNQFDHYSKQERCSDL", "test": "(§1) Inhibition of AChE in Wistar rat brain homogenate using acetylthiocholine iodide as substrate after 0.5 hrs by Ellman's method", "type": "tissue-based", "outline": "(§2)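 Male Wistar ST rats (8–10 weeks old). Inhibitor is preincubated with homogenate (3:10 v/v) for 0.5 h at 37 °C. Ellman assay in 0.1 M phosphate with DTNB (10 mM stock) and acetylthiocholine (75 mM stock). A412 is recorded for 2 min at 25 °C, and the last-minute change gives activity. Four dose-response curves.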"}, "[1]": {"target": "T2, Acetylcholinesterase (Rattus norvegicus) (UniProt P37136)", "T2 sequence (whole entry)": "T1 sequence (P37136 whole entry)", "test": "as §1", "type": "tissue-based", "outline": "as §2"}, "[2]": {"target": "Butyrylcholinesterase (Rattus norvegicus) (UniProt Q9JKC1)", "sequence (Q9JKC1 as listed by the source)": "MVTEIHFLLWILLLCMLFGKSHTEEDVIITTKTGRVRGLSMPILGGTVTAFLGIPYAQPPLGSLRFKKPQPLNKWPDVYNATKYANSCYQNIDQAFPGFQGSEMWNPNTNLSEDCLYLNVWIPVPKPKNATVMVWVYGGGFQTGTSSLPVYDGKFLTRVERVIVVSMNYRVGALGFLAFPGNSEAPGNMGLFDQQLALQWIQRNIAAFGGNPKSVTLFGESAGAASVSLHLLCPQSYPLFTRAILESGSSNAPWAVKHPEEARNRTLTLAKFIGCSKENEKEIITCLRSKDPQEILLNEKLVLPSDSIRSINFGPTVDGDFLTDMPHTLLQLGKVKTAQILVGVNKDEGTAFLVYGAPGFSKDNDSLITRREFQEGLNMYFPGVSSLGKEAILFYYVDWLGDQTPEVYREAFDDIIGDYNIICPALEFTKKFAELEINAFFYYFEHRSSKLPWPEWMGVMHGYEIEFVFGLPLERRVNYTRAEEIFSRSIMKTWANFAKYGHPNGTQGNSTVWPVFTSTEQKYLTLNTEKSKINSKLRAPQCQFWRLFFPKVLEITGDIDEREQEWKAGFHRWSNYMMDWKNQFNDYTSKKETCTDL", "test": "(§3) Inhibition of BuChE in Wistar rat plasma using acetylthiocholine iodide as substrate after 0.5 hrs by Ellman's method"}, "Butyrylcholinesterase": {"target": "Butyrylcholinesterase (Rattus norvegicus, UniProt Q9JKC1)", "sequence (Q9JKC1 whole entry)": "as the sequence (Q9JKC1 as listed by the source) above", "test": "as §3"}, "Rattus norvegicus": {"species_on_record": "Rattus norvegicus", "test": "Selectivity ratio of IC50 for BuChE in Wistar rat plasma to IC50 for AChE in Wistar rat brain homogenate", "type": "tissue-based"}},
  "data": [
    {"smiles": "C=CCC12CCN(C)C1N(C)c1ccc(OC(=O)Nc3ccc(C(C)C)cc3)cc12", "note": "(racemic)", "values": [
      {"measurement": "IC50", "setting": "Acetylcholinesterase", "result": "> 10", "unit": "µM"},
      {"measurement": "inhibition", "setting": "[1]", "result": "Dose-dependent effect"},
      {"measurement": "inhibition", "setting": "[2]", "result": "Dose-dependent effect"},
      {"measurement": "IC50", "setting": "Butyrylcholinesterase", "result": "> 10", "unit": "µM"}
    ]},
    {"smiles": "CNC(=O)Oc1ccc2c(c1)[C@]1(C)CCN(C)[C@@H]1N2C", "note": "[PHYSOSTIGMINE]", "values": [
      {"measurement": "inhibition", "setting": "[1]", "result": "Dose-dependent effect"},
      {"measurement": "inhibition", "setting": "[2]", "result": "Dose-dependent effect"},
      {"measurement": "IC50", "setting": "Butyrylcholinesterase", "result": 0.0584, "unit": "µM"}
    ]},
    {"smiles": "CCC12CCN(C)C1N(C)c1ccc(OC(=O)Nc3ccccc3)cc12", "note": "(racemic)", "values": [
      {"measurement": "IC50", "setting": "Acetylcholinesterase", "result": 0.397, "unit": "µM"},
      {"measurement": "inhibition", "setting": "[1]", "result": "Dose-dependent effect"},
      {"measurement": "inhibition", "setting": "[2]", "result": "Dose-dependent effect"},
      {"measurement": "IC50", "setting": "Butyrylcholinesterase", "result": 30, "unit": "µM"},
      {"measurement": "Ratio IC50", "setting": "Rattus norvegicus", "result": 76}
    ]},
    {"smiles": "C=CCC12CCN(C)C1N(C)c1ccc(OC(=O)Nc3ccccc3F)cc12", "note": "(racemic)", "values": [
      {"measurement": "IC50", "setting": "Acetylcholinesterase", "result": 3.55, "unit": "µM"},
      {"measurement": "inhibition", "setting": "[1]", "result": "Dose-dependent effect"},
      {"measurement": "inhibition", "setting": "[2]", "result": "Dose-dependent effect"},
      {"measurement": "IC50", "setting": "Butyrylcholinesterase", "result": 87.3, "unit": "µM"},
      {"measurement": "Ratio IC50", "setting": "Rattus norvegicus", "result": 25}
    ]},
    {"smiles": "CCC(C)(C)C12CCN(C)C1N(C)c1ccc(OC(=O)Nc3ccccc3)cc12", "note": "(racemic)", "values": [
      {"measurement": "IC50", "setting": "Acetylcholinesterase", "result": 18.4, "unit": "µM"},
      {"measurement": "inhibition", "setting": "[1]", "result": "Dose-dependent effect"},
      {"measurement": "inhibition", "setting": "[2]", "result": "Dose-dependent effect"},
      {"measurement": "IC50", "setting": "Butyrylcholinesterase", "result": "> 100", "unit": "µM"},
      {"measurement": "Ratio IC50", "setting": "Rattus norvegicus", "result": "> 5.4"}
    ]},
    {"smiles": "CN1CC[C@@]2(C)c3cc(OC(=O)Nc4ccccc4)ccc3N(C)C12", "note": "(stereo partly specified)", "values": [
      {"measurement": "IC50", "setting": "Acetylcholinesterase", "result": 0.0283, "unit": "µM"},
      {"measurement": "inhibition", "setting": "[1]", "result": "Dose-dependent effect"},
      {"measurement": "inhibition", "setting": "[2]", "result": "Dose-dependent effect"},
      {"measurement": "IC50", "setting": "Butyrylcholinesterase", "result": 30, "unit": "µM"},
      {"measurement": "Ratio IC50", "setting": "Rattus norvegicus", "result": 1100}
    ]},
    {"smiles": "C=CC12CCN(C)C1N(C)c1ccc(OC(=O)Nc3ccccc3)cc12", "note": "(racemic)", "values": [
      {"measurement": "IC50", "setting": "Acetylcholinesterase", "result": 0.749, "unit": "µM"},
      {"measurement": "inhibition", "setting": "[1]", "result": "Dose-dependent effect"},
      {"measurement": "inhibition", "setting": "[2]", "result": "Dose-dependent effect"},
      {"measurement": "IC50", "setting": "Butyrylcholinesterase", "result": "> 30", "unit": "µM"},
      {"measurement": "Ratio IC50", "setting": "Rattus norvegicus", "result": "> 40"}
    ]},
    {"smiles": "C=CCC12CCN(C)C1N(C)c1ccc(OC(=O)Nc3ccc(F)cc3)cc12", "note": "(racemic)", "values": [
      {"measurement": "IC50", "setting": "Acetylcholinesterase", "result": 4.36, "unit": "µM"},
      {"measurement": "inhibition", "setting": "[1]", "result": "Dose-dependent effect"},
      {"measurement": "inhibition", "setting": "[2]", "result": "Dose-dependent effect"},
      {"measurement": "IC50", "setting": "Butyrylcholinesterase", "result": "> 100", "unit": "µM"},
      {"measurement": "Ratio IC50", "setting": "Rattus norvegicus", "result": "> 23"}
    ]},
    {"smiles": "C=CC[C@]12CCN(C)[C@@H]1N(C)c1ccc(OC(=O)Nc3ccccc3)cc12", "values": [
      {"measurement": "IC50", "setting": "Acetylcholinesterase", "result": 1.26, "unit": "µM"},
      {"measurement": "inhibition", "setting": "[1]", "result": "Dose-dependent effect"},
      {"measurement": "inhibition", "setting": "[2]", "result": "Dose-dependent effect"},
      {"measurement": "IC50", "setting": "Butyrylcholinesterase", "result": "> 100", "unit": "µM"},
      {"measurement": "Ratio IC50", "setting": "Rattus norvegicus", "result": "> 79"}
    ]},
    {"smiles": "CC[C@]12CCN(C)[C@@H]1N(C)c1ccc(OC(=O)Nc3ccccc3)cc12", "values": [
      {"measurement": "IC50", "setting": "Acetylcholinesterase", "result": 0.373, "unit": "µM"},
      {"measurement": "inhibition", "setting": "[1]", "result": "Dose-dependent effect"},
      {"measurement": "inhibition", "setting": "[2]", "result": "Dose-dependent effect"},
      {"measurement": "IC50", "setting": "Butyrylcholinesterase", "result": 36.2, "unit": "µM"},
      {"measurement": "Ratio IC50", "setting": "Rattus norvegicus", "result": 97}
    ]},
    {"smiles": "C=CCC12CC(=O)N(C)C1N(C)c1ccc(OC(=O)Nc3ccccc3)cc12", "note": "(racemic)", "values": [
      {"measurement": "IC50", "setting": "Acetylcholinesterase", "result": 4.73, "unit": "µM"},
      {"measurement": "inhibition", "setting": "[1]", "result": "Dose-dependent effect"},
      {"measurement": "inhibition", "setting": "[2]", "result": "Dose-dependent effect"},
      {"measurement": "IC50", "setting": "Butyrylcholinesterase", "result": 65.3, "unit": "µM"},
      {"measurement": "Ratio IC50", "setting": "Rattus norvegicus", "result": 14}
    ]},
    {"smiles": "C=CCC12CCN(C)C1N(C)c1ccc(OC(=O)Nc3ccccc3)cc12", "note": "(racemic)", "values": [
      {"measurement": "IC50", "setting": "Acetylcholinesterase", "result": 3.77, "unit": "µM"},
      {"measurement": "inhibition", "setting": "[1]", "result": "Dose-dependent effect"},
      {"measurement": "inhibition", "setting": "[2]", "result": "Dose-dependent effect"},
      {"measurement": "IC50", "setting": "Butyrylcholinesterase", "result": "> 100", "unit": "µM"},
      {"measurement": "Ratio IC50", "setting": "Rattus norvegicus", "result": "> 27"}
    ]},
    {"smiles": "C=CCC12CCN(C)C1N(C)c1ccc(OC(=O)Nc3ccc(Br)cc3)cc12", "note": "(racemic)", "values": [
      {"measurement": "IC50", "setting": "Acetylcholinesterase", "result": "> 10", "unit": "µM"},
      {"measurement": "inhibition", "setting": "[1]", "result": "Dose-dependent effect"},
      {"measurement": "inhibition", "setting": "[2]", "result": "Dose-dependent effect"},
      {"measurement": "IC50", "setting": "Butyrylcholinesterase", "result": "> 10", "unit": "µM"}
    ]},
    {"smiles": "CCCC12CCN(C)C1N(C)c1ccc(OC(=O)Nc3ccccc3)cc12", "note": "(racemic)", "values": [
      {"measurement": "IC50", "setting": "Acetylcholinesterase", "result": 3.66, "unit": "µM"},
      {"measurement": "inhibition", "setting": "[1]", "result": "Dose-dependent effect"},
      {"measurement": "inhibition", "setting": "[2]", "result": "Dose-dependent effect"},
      {"measurement": "IC50", "setting": "Butyrylcholinesterase", "result": "> 100", "unit": "µM"},
      {"measurement": "Ratio IC50", "setting": "Rattus norvegicus", "result": "> 27"}
    ]},
    {"smiles": "C=C[C@@]12CCN(C)[C@@H]1N(C)c1ccc(OC(=O)Nc3ccccc3)cc12", "values": [
      {"measurement": "IC50", "setting": "Acetylcholinesterase", "result": 0.644, "unit": "µM"},
      {"measurement": "inhibition", "setting": "[1]", "result": "Dose-dependent effect"},
      {"measurement": "inhibition", "setting": "[2]", "result": "Dose-dependent effect"},
      {"measurement": "IC50", "setting": "Butyrylcholinesterase", "result": 41.9, "unit": "µM"},
      {"measurement": "Ratio IC50", "setting": "Rattus norvegicus", "result": 65}
    ]},
    {"smiles": "CCC(C)(C)[C@@]12CCN(C)[C@@H]1N(C)c1ccc(OC(=O)Nc3ccccc3)cc12", "values": [
      {"measurement": "IC50", "setting": "Acetylcholinesterase", "result": 9.5, "unit": "µM"},
      {"measurement": "inhibition", "setting": "[1]", "result": "Dose-dependent effect"},
      {"measurement": "inhibition", "setting": "[2]", "result": "Dose-dependent effect"},
      {"measurement": "IC50", "setting": "Butyrylcholinesterase", "result": "> 100", "unit": "µM"},
      {"measurement": "Ratio IC50", "setting": "Rattus norvegicus", "result": "> 11"}
    ]}
  ]
}
